ChEMBL document CHEMBL5252546, “Salutaxel, a Conjugate of Docetaxel and a Muramyl Dipeptide (MDP) Analogue, Acts as Multifunctional Prodrug That Inhibits Tumor Growth and Metastasis” (J Med Chem, 2018)
Activity calls are given as the source filed them. No cut-off for these calls is given here.

Tests used:
4T1 [1] = assay: Antitumor activity against mouse 4T1 cells implanted in BALB/c mouse assessed as decrease in neutrophil in peripheral blood at 11.4 mg/kg,iv administrated qd for 2 days by blood smear staining microscopic analysis; type: functional, organism-based; conditions: time 2.0 day
Summary of the method: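 On day 19 after 4T1 implantation, mice were randomized into five groups and given iv vehicle or test article, plus ip C12-iE-DAP (50 μg/mouse) and MDP (100 μg/mouse), once daily for 2 days. Mice were killed 6 h later. Peripheral blood neutrophils/leukocytes were counted on stained blood smears at 1000×.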

4T1 [2] = assay: Antitumor activity against mouse 4T1 cells xenografted with BALB/c mouse assessed as inhibition of tumor growth at 5.7 mg/kg,iv in presence of compound 5b administrated once per week for 4 weeks; type: functional; conditions: 4T1, 672 h
Summary of the method: (§1)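 4T1 cells injected into mammary fat pads of BALB/c mice. Dosing iv once per week for 4 weeks, saline vehicle; single-agent arms were given alone or with the peptide component (5b or 6). Endpoints were body weight, tumour volume, tumour weight, lung metastatic nodule count and lung metastasis score. Mean ± SEM, n = 10; ANOVA and Student's t test.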

4T1 [3] = assay: Antitumor activity against mouse 4T1 cells xenografted with BALB/c mouse assessed as reduction lung metastatic nodules at 5.7 mg/kg,iv in presence of compound 6 administrated once per week for 4 weeks; type: functional, organism-based; summary of the method: as §1
4T1 [4] = assay: Antitumor activity against mouse 4T1 cells implanted in BALB/c mouse assessed as decrease in tumor MMP9 expression level at 5.7 mg/kg,iv administrated once per week for 4 weeks by western blot assay; type: functional, organism-based
Summary of the method: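 4T1 cells injected into mammary fat pads of BALB/c mice. Saline vehicle or test article given iv once weekly for 4 weeks. Spleen, lung and tumor lysates immunoblotted for MMP2/MMP9 with β-actin as loading control. Bands averaged over five mice per group, representative of two independent experiments.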

4T1 [5] = assay: Antitumor activity against mouse 4T1 cells implanted in BALB/c mouse assessed as decrease in lung metastasis at 5.7 mg/kg,iv administrated once per week for 4 weeks by H and E staining based assay; type: functional, organism-based
Summary of the method: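 BALB/c mice bearing orthotopic mammary fat pad 4T1 tumors, dosed iv weekly for 4 weeks with saline vehicle as control. Lung sections stained with hematoxylin and eosin and examined by light microscopy at 40× for metastasis, inflammatory infiltration and alveolar wall thickening.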

[6] = Cmax in female Beagle dog at 1 mg/kg,iv measured upto 24 hrs; type: ADME, organism-based, Canis lupus familiaris; set-up: dose 1 mg/kg, time < 24 hrs, route iv; conditions: in vivo
Summary of the method: (§2)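 Beagle dogs were given a single iv infusion at 1, 2 or 4 mg/kg. Plasma parent drug and released docetaxel were followed over time. Cmax, Tmax, AUC, MRT, t1/2, CL and Vss were reported by sex and for all dogs combined.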

[7] = AUC (0-infinity) in rat at 4 mg/kg,iv measured upto 24 hrs; type: ADME, organism-based; set-up: dose 4 mg/kg, time < 24 hrs, route iv; conditions: in vivo
Summary of the method: (§3)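 Single iv dose: rats 2, 4 or 8 mg/kg by intravenous injection; Beagle dogs 1, 2 or 4 mg/kg by intravenous infusion. Plasma concentration–time data were analysed by sex and pooled. Reported parameters: Cmax, Tmax, AUC0−t, AUC0−∞, MRT0−∞, t1/2, CL, Vss, given as mean ± SD.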

[8] = AUC (0-infinity) in male Beagle dog at 4 mg/kg,iv measured upto 24 hrs; type: ADME, organism-based, Canis lupus familiaris; set-up: dose 4 mg/kg, time < 24 hrs, route iv; conditions: in vivo; summary of the method: as §3
[9] = AUC (0-infinity) in rat at 2 mg/kg,iv measured upto 24 hrs; type: ADME, organism-based; set-up: dose 2 mg/kg, time < 24 hrs, route iv; conditions: in vivo; summary of the method: as §3
[10] = Drug metabolism in monkey hepatocytes assessed as MDA-205 metabolite formation at 20 uM incubated for 180 mins; type: ADME, cell-based, Macaca mulatta, Hepatocyte; conditions: rhesus monkey, 3 h
[11] = Prodrug conversion in mouse tumor implanted with mouse 4T1 cells assessed as Cmax of docetaxel at 4 mg/kg,iv measured upto 72 hrs; type: ADME, organism-based, Neoplasm; set-up: time < 72 hrs, dose 4 mg/kg, route iv; conditions: in vivo
[12] = Stability in human plasma assessed as compound remaining at 1 uM incubated for 6 hrs; type: ADME, cell-free
[13] = Tmax in female rat at 4 mg/kg,iv measured upto 24 hrs; type: ADME, organism-based; conditions: in vivo
[14] = Half life in Beagle dog at 1 mg/kg,iv measured upto 24 hrs; type: ADME, organism-based, Canis lupus familiaris; conditions: in vivo
[15] = MRT (0 to infinity) in female rat at 4 mg/kg,iv measured upto 24 hrs; type: ADME, organism-based; conditions: in vivo
[16] = Chronic toxicity in female Beagle dog at 3 to 18 mg/kg,iv administered once per week for 30 days; type: organism-based, Canis lupus familiaris; conditions: in vivo, 720 h, dose 3-18 mg/kg, time 30 day
Summary of the method: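 Long-term toxicity: rats given iv 2, 4 or 8 mg/kg and dogs 3, 6 or 18 mg/kg once weekly over 30 days; toxicokinetics recorded; highest non-severely toxic dose determined by sex.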

[17] = Clearance in male Beagle dog at 2 mg/kg,iv measured upto 24 hrs; type: ADME, organism-based, Canis lupus familiaris; conditions: in vivo; summary of the method: as §2
[18] = Toxicity in BALB/c mouse xenografted with mouse 4T1 cells assessed as decrease in body weight at 10 mg/kg,iv administrated once per week for 4 weeks; type: organism-based; conditions: in vivo, 672 h
4T1 [19] = assay: Antitumor activity against mouse 4T1 cells xenografted with BALB/c mouse assessed as decrease in tumor volume at 10 mg/kg,iv administrated once per week for 4 weeks; type: functional, organism-based
Summary of the method: (§4)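 4T1 cells injected into the mammary fat pad of BALB/c mice; iv saline vehicle or 5, 10 or 20 mg/kg once weekly for 4 weeks; body weight, tumour volume, tumour weight, lung metastatic nodule count and metastasis score recorded; n = 10, mean ± SEM, ANOVA and Student's t test.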

[20] = MRT (0 to infinity) in female Beagle dog at 1 mg/kg,iv measured upto 24 hrs; type: ADME, organism-based, Canis lupus familiaris; conditions: in vivo
[21] = Toxicity in female Sprague-Dawley rat assessed as maximal non-toxic dose at iv administration; type: organism-based; conditions: in vivo, read-out: MNTD
4T1 [22] = assay: Antitumor activity against mouse 4T1 cells xenografted with BALB/c mouse assessed as inhibition of tumor growth at 10 mg/kg,iv administrated once per week for 4 weeks; type: functional; conditions: 4T1, 672 h; summary of the method: as §4
[23] = Drug distribution in rat spleen at 4 mg/kg,iv measured by 0.25 hrs; type: ADME, organism-based; conditions: in vivo
Summary of the method: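 Rats received 4 mg/kg iv. Parent drug and released docetaxel were assayed in tissues and plasma from the first sampling at 0.25 h to 24 h. The lower limit of quantitation was 200 ng/g.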

[24] = Prodrug conversion in mouse plasma implanted with mouse 4T1 cells assessed as Cmax of docetaxel at 4 mg/kg,iv measured upto 72 hrs; type: ADME, organism-based; set-up: dose 4 mg/kg, time < 72 hrs, route iv; conditions: in vivo
[25] = Half life in female rat at 4 mg/kg,iv measured upto 24 hrs; type: ADME, organism-based; conditions: in vivo
[26] = Toxicity in BALB/c mouse xenografted with mouse 4T1 cells assessed as decrease in body weight at 10 mg/kg,iv administrated with doxorubicin combination once per week for 4 weeks; type: organism-based; conditions: in vivo, 672 h
[27] = Toxicity in Beagle dog assessed as effect on electrocardiogram index at 1 to 4 mg/kg,iv; type: organism-based, Canis lupus familiaris; conditions: in vivo, dose 1-4 mg/kg
[28] = Drug metabolism in human hepatocytes assessed as MDA-205 metabolite formation at 20 uM incubated for 180 mins; type: ADME, cell-based, Hepatocyte; conditions: 3 h
4T1 [29] = assay: Antitumor activity against mouse 4T1 cells implanted in BALB/c mouse assessed as decrease in serum TIMP-1 level at 10 mg/kg,iv administrated once per week for 4 weeks by ELISA; type: functional, organism-based
Summary of the method: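 4T1 fat-pad model in BALB/c mice, iv 5–20 mg/kg once weekly for 4 weeks, with vehicle and naive groups; serum MMP9, TIMP-1, IL-6 and S100A9 measured by mouse ELISA kits.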

Cytochrome P450 2D6 = Cytochrome P450 2D6 (Homo sapiens, UniProt P10635); assay: Inhibition of CYP2D6 in human liver microsomes using probe substrate at 0.1 to 100 uM in presence of NADPH; type: ADME, Microsome; conditions: dose 0.1-100 µM
Chain of Cytochrome P450 2D6 (P10635 whole entry): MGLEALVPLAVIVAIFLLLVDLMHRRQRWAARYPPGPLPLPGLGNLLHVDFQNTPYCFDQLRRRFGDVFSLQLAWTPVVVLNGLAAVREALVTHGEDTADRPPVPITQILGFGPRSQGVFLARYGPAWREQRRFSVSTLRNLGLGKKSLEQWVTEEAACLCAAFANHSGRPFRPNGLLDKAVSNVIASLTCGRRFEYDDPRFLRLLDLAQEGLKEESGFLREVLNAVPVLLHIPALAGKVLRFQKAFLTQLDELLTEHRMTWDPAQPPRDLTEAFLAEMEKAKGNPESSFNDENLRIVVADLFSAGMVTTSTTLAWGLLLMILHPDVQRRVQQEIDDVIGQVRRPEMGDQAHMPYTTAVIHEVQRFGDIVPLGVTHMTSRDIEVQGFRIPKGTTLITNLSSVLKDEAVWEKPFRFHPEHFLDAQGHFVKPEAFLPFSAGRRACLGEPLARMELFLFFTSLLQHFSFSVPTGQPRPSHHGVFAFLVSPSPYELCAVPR

For `CC(=O)O[C@@]12CO[C@@H]1C[C@H](O)[C@@]1(C)C(=O)[C@H](O)C3=C(C)[C@@H](OC(=O)[C@H](O)[C@@H](NC(=O)OC(C)(C)C)c4ccccc4)C[C@@](O)([C@@H](OC(=O)c4ccccc4)[C@H]21)C3(C)C` [DOCETAXEL ANHYDROUS], the Activity (4T1 [1]) was “Active”, the inhibition in vivo at 5.7 mg/kg (4T1 [2]) was 14.4% and the Activity (4T1 [3]) was “inactive”. The Activity (4T1 [4]) was “inactive” and the Activity (4T1 [5]) was “Active”.

With `CC(=O)O[C@@]12CO[C@@H]1C[C@H](O)[C@@]1(C)C(=O)[C@H](O)C3=C(C)[C@@H](OC(=O)[C@H](OC(=O)CCC(=O)NCCCC[C@H](NC(=O)CC[C@@H](NC(=O)[C@H](C)NC(=O)/C=C/c4ccc(F)cc4Cl)C(N)=O)C(=O)O)[C@@H](NC(=O)OC(C)(C)C)c4ccccc4)C[C@@](O)([C@@H](OC(=O)c4ccccc4)[C@H]21)C3(C)C` the Cmax [6] was 4020 ng/mL, the AUC(0-inf) [7] was 16900 ng·h/mL and the AUC(0-inf) [8] was 15300 ng·h/mL. The AUC(0-inf) [9] was 5230 ng·h/mL, the Drug metabolism [10] was “Metabolite_Detected” and the Cmax [11] was 2.39 µM. For the same compound, the Stability [12] was “Stable”, the Tmax [13] was 4.98 min and the half-life [14] was 21.3 min. The MRT inf [15] was 15.7 min, the Activity [16] was “Non-Toxic” and the clearance [17] was 7.13 mL/min/kg. For the same compound, the Activity [18] was “Toxic”, the Activity (4T1 [19]) was “Active” and the MRT inf [20] was 18.4 min. For the same compound, the NOAEL [21] was 2 mg/kg, the inhibition in vivo at 10 mg/kg (4T1 [22]) was 37% and the Drug uptake [23] was “Active”. The Cmax [24] was 43.3 µM, the half-life [25] was 10.4 min and the Activity [26] was “Toxic”. For the same compound, the Activity [27] was “Non-Toxic”, the Drug metabolism [28] was “Metabolite_Detected” and the Activity (4T1 [29]) was “Active”. The “inhibition (INH)” value (Cytochrome P450 2D6) was “Not Active”.
